Results gathered from unrelated publications.
Protocols differ between the studies behind these lines.
Technique: competition with immobilised ligand
RPS6KA1 N-terminal kinase domain: Ribosomal protein S6 kinase alpha-1, N-terminal kinase domain (RPS6KA1, Homo sapiens, UniProt Q15418)
RPS6KA1 C-terminal kinase domain: Ribosomal protein S6 kinase alpha-1, C-terminal kinase domain (RPS6KA1, Homo sapiens, UniProt Q15418)

SMILES | target | effect on | concentration | remaining binding
C[C@@H](c1ccc(-n2cnc3c(N)ncnc32)cc1)N1CCc2nn(C)c(Cc3ccccc3)c2C1=O | RPS6KA1 N-terminal kinase domain | binding | 0.1 µM | 96%
O=C(c1ccc(Nc2ncc(Cl)c(-c3cc4ccccc4s3)n2)cc1)N1CCC(N2CCCC2)CC1 | RPS6KA1 N-terminal kinase domain | binding | 1 µM | 63%
CNC(=O)[C@@H]1CC[C@@H](n2c(-c3ccc4cnccc4c3)nc3ccc(C(=O)NCc4cccc(C(N)=O)c4)cc32)C1 | RPS6KA1 C-terminal kinase domain | binding | 1 µM | 100%
CS(=O)(=O)NCC[C@H](NC(=O)c1cncc2c1cnn2-c1ccc(F)cc1)c1ccnc(S(C)(=O)=O)c1 | RPS6KA1 N-terminal kinase domain | cell-free assay | 1 µM | 100%
FC(F)(F)Oc1cccc(-c2cnc3ccc(-c4ccncc4)nn23)c1 | RPS6KA1 N-terminal kinase domain | binding | 5 µM | 63%
CCN1CCN(Cc2ccc(C(=O)Nc3ccc(C)c(Oc4ccc5c(c4)CC(=O)N5)c3)cc2C(F)(F)F)CC1 | RPS6KA1 C-terminal kinase domain | binding | 1 µM | 95%
COc1cnc(Nc2cccc(S(N)(=O)=O)c2)nc1N1CCN(c2ccccc2)C(=O)C1 | RPS6KA1 C-terminal kinase domain | binding | 1 µM | 92%
CC1CCCN1c1nccc(-c2cnn3ncccc23)n1 (stereo not drawn) | RPS6KA1 N-terminal kinase domain | binding | 1 µM | 100%
O=C(c1ccc(Nc2nccc(-c3cc4ccccc4s3)n2)cc1)N1CCC(N2CCCC2)CC1 | RPS6KA1 C-terminal kinase domain | binding | 1 µM | 60%
c1cncc(-c2cccc(Nc3nccc(NC4CCCCC4)n3)c2)c1 | RPS6KA1 N-terminal kinase domain | binding | 10 µM | 9.9%
C=CC(=O)N1CCC(C(=O)NCC(=O)N2CCN(c3nc(-c4cnc(N)nc4C(F)F)nc(N4CCOCC4)n3)CC2)CC1 | RPS6KA1 C-terminal kinase domain | binding | 1 µM | 100%
O=C(NCCCN1CCOCC1)c1ccc(Nc2nccc(-c3cc4ccccc4s3)n2)cc1 | RPS6KA1 C-terminal kinase domain | binding | 1 µM | 54%
COc1ncc2cc3ccccc3nc2c1C#N | RPS6KA1 N-terminal kinase domain | cell-free assay | 5 µM | 91%
O=C(c1ccc(Nc2ncc(Cl)c(-c3ccc(Cl)s3)n2)cc1)N1CCC(N2CCCC2)CC1 | RPS6KA1 C-terminal kinase domain | binding | 1 µM | 72%
O=C(N1CCS(=O)(=O)CC1)N1C[C@H](c2ccc(OC(F)(F)F)cc2)C[C@H](c2nc(C3CC3)no2)C1 | RPS6KA1 C-terminal kinase domain | cell-free assay | 1 µM | 100%
Cc1cnc(Nc2ccc(C(=O)N3CCC(N4CCCC4)CC3)cc2)nc1-c1cc2ccccc2s1 | RPS6KA1 C-terminal kinase domain | binding | 1 µM | 74%
Nc1ncc2c(n1)-c1c([nH]c3ccc(C#CC4CC4)cc13)CCCC2 | RPS6KA1 N-terminal kinase domain | binding | 1 µM | 90%

SMILES | target | effect on | concentration | remaining binding
COc1cnc(Nc2cccc(S(N)(=O)=O)c2)nc1N1CCN(c2ccccc2)CC1 | RPS6KA1 N-terminal kinase domain | binding | 1 µM | 100%
CN(CCCC(F)(F)F)c1nccc(-c2cnn3ncccc23)n1 | RPS6KA1 C-terminal kinase domain | binding | 1 µM | 100%
C[C@@H]1CN(c2cc(-c3n[nH]c4ccc(OC5(C)CC5)cc34)ncn2)C[C@H](C)O1 | RPS6KA1 N-terminal kinase domain | cell-free assay | 0.1 µM | 97%
O=C(NCCCN1CCOCC1)c1ccc(Nc2ncc(Cl)c(-c3ccc(Cl)s3)n2)cc1 | RPS6KA1 C-terminal kinase domain | binding | 1 µM | 72%
O=C(NCC1CCOCC1)c1n[nH]cc1NC(=O)c1c(F)cccc1F | RPS6KA1 C-terminal kinase domain | binding | 1 µM | 93%
CN(c1nccc(-c2cnn3ncccc23)n1)C1CC1 | RPS6KA1 C-terminal kinase domain | binding | 1 µM | 100%
O=C(NS(=O)(=O)c1ccc(NCC2CCOCC2)c([N+](=O)[O-])c1)c1ccc(N2CCN(Cc3ccc(C(F)(F)F)cc3-c3ccc(Cl)cc3)CC2)cc1Oc1cnc2[nH]ccc2c1 | RPS6KA1 N-terminal kinase domain | cell-free assay | 1 µM | 95%
C[C@H]1CCN(c2nccc(-c3cnn4ncccc34)n2)C1 | RPS6KA1 N-terminal kinase domain | binding | 1 µM | 94%
CN(C)c1ncnc(-c2ccc3nc(Nc4cc(CN5CCN(C(=O)CC(F)(F)F)CC5)ccn4)[nH]c3c2)c1Cl | RPS6KA1 C-terminal kinase domain | cell-free assay | 1 µM | 98%
N[C@H]1CCN(c2nccc(-c3cnn4ncccc34)n2)C1 | RPS6KA1 N-terminal kinase domain | binding | 1 µM | 100%
CCC(=N\O)/C(C)=C/c1ccc(F)cc1 | RPS6KA1 N-terminal kinase domain | cell-free assay | 1 µM | 100%
CN(C)c1nccc(-c2cnn3ncccc23)n1 | RPS6KA1 C-terminal kinase domain | binding | 1 µM | 100%
O=C(NCc1ncc(C(F)(F)F)cc1Cl)c1ccc2c(c1)C1(CCS(=O)(=O)CC1)[C@H](C1CC1)N2S(=O)(=O)c1ccc(F)cc1 | RPS6KA1 N-terminal kinase domain | cell-free assay | 1 µM | 100%
O=C(Nc1c[nH]nc1C(=O)NC1CCNCC1)c1cc(F)cc(F)c1 | RPS6KA1 C-terminal kinase domain | binding | 1 µM | 100%
CO[C@@H](C)c1c(Nc2ccc([C@H](N(C)C(=O)C3CCS(=O)(=O)CC3)C(F)(F)F)cc2)cnc2cc(Cl)nn12 | RPS6KA1 C-terminal kinase domain | cell-free assay | 1 µM | 91%
F[C@@H]1CCN(c2nccc(-c3cnn4ncccc34)n2)C1 | RPS6KA1 N-terminal kinase domain | binding | 1 µM | 100%
